Measurements of several laboratories.
Compare with care: the assays were run in different laboratories.
Cell line: NCI-H460
Effect on: cell growth or viability

COc1ccc(C(=O)/C=C/c2cccnc2)cc1S(N)(=O)=O — GI50 (SRB; 48 h): 9.1 µM
Cc1cc(C)n(C(=S)[S][Au][PH](CCCCCC[PH]([Au][S]C(=S)n2nc(C)cc2C)(c2ccccc2)c2ccccc2)(c2ccccc2)c2ccccc2)n1 — GI50 (SRB): 0.638 µM
COc1ccc(C(=O)/C=C/c2cccc(Cl)c2Cl)cc1S(N)(=O)=O — GI50 (SRB; 48 h): 1.9 µM
CCCc1n(Cc2ccc3ccccc3n2)cc[n+]1Cc1ccc2ccccc2n1 — TGI (SRB): 11.7 µM
C=CC(=O)Nc1cc(Nc2nc(N3CCc4sccc4C3)c3cccnc3n2)c(OC)cc1N1CCSCC1 — IC50 (MTT): 0.229 µM
COc1ccc(-c2ccc(-c3ccc(C(=N)N)nc3)s2)cc1Cl — GI50 (SRB): 1.8 µM
COc1ccc(C(=O)/C=C/c2ccc3ccccc3c2)cc1S(N)(=O)=O — inhibition (SRB; 10 µM): 98%
C=C(Cl)C(=O)Nc1cc(Nc2nc(N3CCCC3)c3sccc3n2)c(OC)cc1N(C)CCN(C)C — IC50 (MTT): 6.48 µM
COc1ccc(C(=O)/C=C/c2cccc(Cl)c2)cc1S(N)(=O)=O — inhibition (SRB; 10 µM): 97%
C/C=C/C(=O)Nc1cc(Nc2nc(Nc3cnn(C)c3)c3sccc3n2)c(OC)cc1N(C)CCN(C)C — IC50 (MTT): > 50 µM
COc1ccc(C(=O)/C=C/c2cc3c(cc2Br)OCO3)cc1S(N)(=O)=O — inhibition (SRB; 10 µM): 100%
c1ccc2cc(Cn3cc[n+](Cc4ccc5ccccc5c4)c3)ccc2c1 — TGI (SRB): 10.4 µM
COc1cccc(Oc2ccccc2NC(=O)CNC(=O)c2cccc3ccccc23)c1 — GI50 (SRB; 48 h): 0.295 µM
CCc1n(Cc2ccc3ccccc3n2)cc[n+]1Cc1ccc2ccccc2n1 — TGI (SRB): 11.9 µM
C=CC(=O)Nc1cc(Nc2nc(N3CCc4sccc4C3)c3cccnc3n2)c(OC)cc1N(C)C — IC50 (MTT): > 50 µM
CN1C[C@H](C(=O)N[C@]2(C)O[C@@]3(O)[C@@H]4CCCN4C(=O)[C@H](Cc4ccccc4)N3C2=O)C[C@@H]2c3cccc4[nH]cc(c34)C[C@H]21 — EC50 (MTT; 72 h): 67 µM
C=CC(=O)Nc1cc(Nc2nc(N3CCc4sccc4C3)c3cccnc3n2)c(OC)cc1N1CCC(N(C)C)CC1 — IC50 (MTT): 0.558 µM
COc1ccc(C(=O)/C=C/c2cccc3ccccc23)cc1S(N)(=O)=O — GI50 (SRB; 48 h): 1.8 µM
C=C(Cl)C(=O)Nc1cc(Nc2nc(N3CCSCC3)c3sccc3n2)c(OC)cc1N(C)CCN(C)C — IC50 (MTT): 1.31 µM
CCCc1n(Cc2ccc3ccccc3n2)cc[n+]1Cc1ccc2ccccc2c1 — TGI (SRB): 10.6 µM
